Source: ChEMBL document CHEMBL1153427, “1-Sulfonyl-4-acylpiperazines as selective cannabinoid-1 receptor (CB1R) inverse agonists for the treatment of obesity” (J Med Chem, 2009)

Key:
Cannabinoid receptor 1 [1] = target: T1, Cannabinoid receptor 1 (Homo sapiens, UniProt P21554); experiment: Displacement of [3H]CP-55940 from human recombinant CB1R expressed in CHO cells; format: cell-based
Outline: (§1)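 Radioligand competition used 0.5 nM [³H]CP55940 with recombinant human CB1R-CHO or CB2R-CHO membranes. Bound and free ligand were separated by filtration, and IC₅₀ came from nonlinear curve fitting.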

Cannabinoid receptor 1 [2] = target: T1, Cannabinoid receptor 1; experiment: Inverse agonist activity at human recombinant CB1R expressed in CHO cells assessed as increase in forskolin-stimulated cAMP level; format: functional, cell-based
Outline: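 Recombinant CB1R-CHO cells were incubated with test compound across a range of concentrations, plus forskolin and the phosphodiesterase inhibitor IBMX. Buffer was Earle's balanced salt solution with 5 mM MgCl₂, 10 mM HEPES pH 7.3 and 1 mg/mL BSA, for 30 min at room temperature, with cAMP read out.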

Cannabinoid receptor 2 = Cannabinoid receptor 2 (Homo sapiens, UniProt P34972); experiment: Displacement of [3H]CP-55940 from human recombinant CB2R expressed in CHO cells; format: cell-based; outline: as §1
[3] = target: Voltage-gated inwardly rectifying potassium channel KCNH2 (Homo sapiens, UniProt Q12809); experiment: Inhibition of human ERG by MK-0499 binding assay
Sequence of Voltage-gated inwardly rectifying potassium channel KCNH2 (Q12809 whole entry): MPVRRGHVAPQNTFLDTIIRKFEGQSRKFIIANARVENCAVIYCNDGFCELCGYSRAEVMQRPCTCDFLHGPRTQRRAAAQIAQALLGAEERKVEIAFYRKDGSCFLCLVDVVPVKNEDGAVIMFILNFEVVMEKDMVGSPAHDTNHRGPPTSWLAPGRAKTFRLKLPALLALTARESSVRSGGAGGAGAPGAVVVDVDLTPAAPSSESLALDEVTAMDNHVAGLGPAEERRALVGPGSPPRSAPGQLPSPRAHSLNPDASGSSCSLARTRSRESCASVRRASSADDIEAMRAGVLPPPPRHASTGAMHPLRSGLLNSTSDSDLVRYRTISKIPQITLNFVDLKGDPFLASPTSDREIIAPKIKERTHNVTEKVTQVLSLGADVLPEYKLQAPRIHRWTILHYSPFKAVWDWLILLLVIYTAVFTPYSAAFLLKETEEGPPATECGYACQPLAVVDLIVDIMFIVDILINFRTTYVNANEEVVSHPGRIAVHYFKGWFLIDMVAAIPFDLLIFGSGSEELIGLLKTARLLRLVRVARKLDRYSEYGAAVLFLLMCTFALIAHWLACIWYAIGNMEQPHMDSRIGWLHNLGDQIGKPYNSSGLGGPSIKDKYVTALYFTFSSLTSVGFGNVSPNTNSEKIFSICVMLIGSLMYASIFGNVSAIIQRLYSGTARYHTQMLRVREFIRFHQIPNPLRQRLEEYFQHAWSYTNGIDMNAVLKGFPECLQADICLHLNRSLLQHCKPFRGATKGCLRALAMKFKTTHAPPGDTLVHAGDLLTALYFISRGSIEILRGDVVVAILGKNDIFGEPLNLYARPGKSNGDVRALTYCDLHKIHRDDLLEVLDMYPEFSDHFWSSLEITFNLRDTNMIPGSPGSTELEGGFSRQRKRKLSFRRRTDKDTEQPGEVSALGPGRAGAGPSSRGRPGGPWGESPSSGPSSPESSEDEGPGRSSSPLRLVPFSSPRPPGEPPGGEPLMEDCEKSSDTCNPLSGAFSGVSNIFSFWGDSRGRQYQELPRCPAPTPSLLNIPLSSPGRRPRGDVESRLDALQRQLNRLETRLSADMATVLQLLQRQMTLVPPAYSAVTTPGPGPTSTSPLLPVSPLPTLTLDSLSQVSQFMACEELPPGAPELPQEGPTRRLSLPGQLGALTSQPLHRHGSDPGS

Sequence of Cannabinoid receptor 2 (P34972 whole entry): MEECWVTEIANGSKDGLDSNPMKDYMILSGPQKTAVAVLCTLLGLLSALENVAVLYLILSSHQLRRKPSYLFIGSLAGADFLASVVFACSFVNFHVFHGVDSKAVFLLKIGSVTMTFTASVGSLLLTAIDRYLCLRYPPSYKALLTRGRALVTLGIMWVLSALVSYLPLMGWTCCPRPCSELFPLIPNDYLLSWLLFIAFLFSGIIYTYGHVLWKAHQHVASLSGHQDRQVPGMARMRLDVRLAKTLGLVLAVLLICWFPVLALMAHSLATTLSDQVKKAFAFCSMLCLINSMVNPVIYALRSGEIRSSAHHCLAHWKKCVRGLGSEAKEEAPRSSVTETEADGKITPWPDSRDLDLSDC
T1 sequence (P21554 whole entry): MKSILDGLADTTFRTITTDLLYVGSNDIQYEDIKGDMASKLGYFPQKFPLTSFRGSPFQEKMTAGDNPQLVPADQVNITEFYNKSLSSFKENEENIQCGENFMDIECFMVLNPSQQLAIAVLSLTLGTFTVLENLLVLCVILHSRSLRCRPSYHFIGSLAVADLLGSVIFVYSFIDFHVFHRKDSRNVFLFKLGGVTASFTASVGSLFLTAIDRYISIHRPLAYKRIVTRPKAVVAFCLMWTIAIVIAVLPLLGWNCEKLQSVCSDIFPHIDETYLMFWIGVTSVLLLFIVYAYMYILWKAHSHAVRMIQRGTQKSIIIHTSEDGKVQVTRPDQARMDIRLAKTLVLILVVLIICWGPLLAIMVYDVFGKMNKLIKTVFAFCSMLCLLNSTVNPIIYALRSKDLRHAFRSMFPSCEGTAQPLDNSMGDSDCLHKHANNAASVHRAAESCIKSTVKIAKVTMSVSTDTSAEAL

SMILES	IC50 (Cannabinoid receptor 1 [1]) [nM]	EC50 (Cannabinoid receptor 1 [2]) [nM]	IC50 (Cannabinoid receptor 2) [nM]	IC50 [3] [nM]
O=C(Cc1ccc(C(F)(F)F)cc1)N1CCN(S(=O)(=O)c2cc(C(F)(F)F)cc(C(F)(F)F)c2)CC1	5	1	> 10000	–
O=C(Cc1ccc(C(F)(F)F)cc1)N1CCN(S(=O)(=O)c2cc(Br)cc(C(F)(F)F)c2)CC1	6	1	> 10000	–
O=C(C1CCCCC1)N1CCN(S(=O)(=O)c2cccc(C(F)(F)F)c2)CC1	4200	> 10000	–	–
O=C(C1CC1)N1CCN(S(=O)(=O)c2ccc(Cl)cc2)CC1	3500	> 10000	–	–
COC(=O)c1cc(C(F)(F)F)cc(S(=O)(=O)N2CCN(C(=O)Cc3ccc(C(F)(F)F)cc3)CC2)c1	5	1	> 10000	–
O=C(C1CCCCC1)N1C2CC1CN(S(=O)(=O)c1cccc3ccccc13)C2	> 10000	900	–	–
CN(C)C(=O)Oc1cc(C(F)(F)F)cc(S(=O)(=O)N2CCN(C(=O)[C@@H]3C[C@H]3c3ccc(C(F)(F)F)cc3)CC2)c1	2	–	–	–
O=C([C@@H]1C[C@H]1c1ccc(C(F)(F)F)cc1)N1CCN(S(=O)(=O)c2cc(-n3cccn3)cc(C(F)(F)F)c2)CC1	0.7	–	> 10000	–
O=C([C@@H]1C[C@H]1c1ccc(C(F)(F)F)cc1)N1CCN(S(=O)(=O)c2cc(-n3nccn3)cc(C(F)(F)F)c2)CC1	0.6	–	> 10000	–
O=C([C@@H]1C[C@H]1c1ccc(C(F)(F)F)cc1)N1CCN(S(=O)(=O)c2cc(-n3cncn3)cc(C(F)(F)F)c2)CC1	7	–	> 10000	–
O=C([C@@H]1C[C@H]1c1ccc(C(F)(F)F)cc1)N1CCN(S(=O)(=O)c2cc(-n3ccnn3)cc(C(F)(F)F)c2)CC1	50	–	> 10000	–
O=C([C@@H]1C[C@H]1c1ccc(C(F)(F)F)cc1)N1CCN(S(=O)(=O)c2cc(-c3ncon3)cc(C(F)(F)F)c2)CC1	0.3	–	> 10000	–
Cc1[nH]ncc1-c1cc(C(F)(F)F)cc(S(=O)(=O)N2CCN(C(=O)[C@@H]3C[C@H]3c3ccc(C(F)(F)F)cc3)CC2)c1	20	–	> 10000	–
O=C([C@@H]1C[C@H]1c1ccc(C(F)(F)F)cc1)N1CCN(S(=O)(=O)c2cc(-c3n[nH]c(=O)o3)cc(C(F)(F)F)c2)CC1	100	–	> 10000	–
O=C([C@@H]1C[C@H]1c1ccc(C(F)(F)F)cc1)N1CCN(S(=O)(=O)c2cc(-c3n[nH]c(=O)[nH]3)cc(C(F)(F)F)c2)CC1	400	–	> 10000	–
Nc1nnc(-c2cc(C(F)(F)F)cc(S(=O)(=O)N3CCN(C(=O)[C@@H]4C[C@H]4c4ccc(C(F)(F)F)cc4)CC3)c2)o1	400	–	> 10000	–
Cc1nnc(-c2cc(C(F)(F)F)cc(S(=O)(=O)N3CCN(C(=O)[C@@H]4C[C@H]4c4ccc(C(F)(F)F)cc4)CC3)c2)[nH]1	10	–	> 10000	–
CC(C)(C)C(=O)Oc1cc(C(F)(F)F)cc(S(=O)(=O)N2CCN(C(=O)[C@@H]3C[C@H]3c3ccc(C(F)(F)F)cc3)CC2)c1	8	–	–	–
CCOC(=O)Oc1cc(C(F)(F)F)cc(S(=O)(=O)N2CCN(C(=O)[C@@H]3C[C@H]3c3ccc(C(F)(F)F)cc3)CC2)c1	8	–	–	–
O=C(C1CCCCC1)N1CCN(S(=O)(=O)c2cc(C(F)(F)F)cc(C(F)(F)F)c2)CC1	–	1	> 10000	–
O=C(C1CCCCC1)N1C2CCC1CN(S(=O)(=O)c1cccc3ccccc13)C2	3100	300	–	–

SMILES	IC50 (Cannabinoid receptor 1 [1]) [nM]	EC50 (Cannabinoid receptor 1 [2]) [nM]	IC50 (Cannabinoid receptor 2) [nM]	IC50 [3] [nM]
O=C(Cc1ccc(C(F)(F)F)cc1)N1CCN(S(=O)(=O)c2cc(C(F)(F)F)cc(C(F)(F)F)c2)C1	> 10000	> 10000	–	–
CC1CN(C(=O)C2CCCCC2)CCN1S(=O)(=O)c1cccc2ccccc12 (configuration not stated)	4700	180	–	–
O=C(C1CCCCC1)N1CCN(S(=O)(=O)c2cccc3ccccc23)CC1C(F)(F)F (configuration not stated)	290	2.5	–	–
O=C([C@@H]1C[C@H]1c1ccc(C(F)(F)F)cc1)N1CCN(S(=O)(=O)c2cc(CCO)cc(C(F)(F)F)c2)CC1	4	–	> 10000	900
CC(C)(O)c1cc(C(F)(F)F)cc(S(=O)(=O)N2CCN(C(=O)[C@@H]3C[C@H]3c3ccc(C(F)(F)F)cc3)CC2)c1	8	–	> 10000	–
COc1cc(C(F)(F)F)cc(S(=O)(=O)N2CCN(C(=O)[C@@H]3C[C@H]3c3ccc(C(F)(F)F)cc3)CC2)c1	0.5	–	–	–
C[C@@H]1CN(S(=O)(=O)c2cccc3ccccc23)C[C@H](C)N1C(=O)C1CCCCC1	2800	8	–	–
O=C(C1CC1)N1CCN(S(=O)(=O)c2cc(Cl)c(Cl)cc2Cl)CC1	9700	1500	–	–
O=C([C@@H]1C[C@H]1c1ccc(C(F)(F)F)cc1)N1CCN(S(=O)(=O)c2cc(-c3cn[nH]c3)cc(C(F)(F)F)c2)CC1	9	–	> 10000	–
O=C([C@@H]1C[C@H]1c1ccc(C(F)(F)F)cc1)N1CCN(S(=O)(=O)c2cc(C(F)(F)F)cc(C(F)(F)CO)c2)CC1	5	–	> 10000	–
O=C([C@@H]1C[C@H]1c1ccc(C(F)(F)F)cc1)N1CCN(S(=O)(=O)c2cc(-c3noc(=O)[nH]3)cc(C(F)(F)F)c2)CC1	200	–	> 10000	–
O=C(Cc1ccc(C(F)(F)F)cc1)N1CC(NS(=O)(=O)c2cc(C(F)(F)F)cc(C(F)(F)F)c2)C1	> 10000	> 10000	–	–
O=C([C@@H]1C[C@H]1c1ccc(C(F)(F)F)cc1)N1CCN(S(=O)(=O)c2cc(O)cc(C(F)(F)F)c2)CC1	6	–	–	–
CC1CN(S(=O)(=O)c2cccc3ccccc23)CCN1C(=O)C1CCCCC1 (configuration not stated)	310	7	–	–
Cc1cc(C)cc(S(=O)(=O)N2CCN(C(=O)C3CCCCC3)CC2)c1	400	1.1	> 10000	–
O=C(Cc1ccc(C(F)(F)F)cc1)NC1CN(S(=O)(=O)c2cc(C(F)(F)F)cc(C(F)(F)F)c2)C1	> 10000	> 10000	–	–
CC(C)Oc1cc(C(F)(F)F)cc(S(=O)(=O)N2CCN(C(=O)[C@@H]3C[C@H]3c3ccc(C(F)(F)F)cc3)CC2)c1	0.3	–	–	–
O=C(C1CCCCC1)N1CCN(S(=O)(=O)c2cccc3ccccc23)CC1c1ccccc1 (configuration not stated)	9000	600	–	–
CC1(C)CN(S(=O)(=O)c2cccc3ccccc23)CCN1C(=O)C1CCCCC1	700	0.6	–	–
O=C([C@@H]1C[C@H]1c1ccc(C(F)(F)F)cc1)N1CCN(S(=O)(=O)c2cc(-c3c[nH]nn3)cc(C(F)(F)F)c2)CC1	3	–	> 10000	–
O=C1CSC(c2cc(C(F)(F)F)cc(S(=O)(=O)N3CCN(C(=O)[C@@H]4C[C@H]4c4ccc(C(F)(F)F)cc4)CC3)c2)=N1	10	–	> 10000	–

Further lines, with some results ahead:

IC50 (Cannabinoid receptor 1 [1]) [nM]	EC50 (Cannabinoid receptor 1 [2]) [nM]	IC50 (Cannabinoid receptor 2) [nM]	SMILES	IC50 [3] [nM]
780	5	–	O=C(C1CC1)N1CCN(S(=O)(=O)c2cc(Cl)cc(Cl)c2)CC1	–
150	4.6	–	O=C(Cc1cccc(C(F)(F)F)c1)N1CCN(S(=O)(=O)c2cc(Cl)cc(Cl)c2)CC1	–
6400	90	–	O=C(C1CC1)N1CCN(S(=O)(=O)c2cc(Cl)ccc2Cl)CC1	–
9700	1500	–	O=C(C1CC1)N1CCN(S(=O)(=O)c2c(Cl)cccc2Cl)CC1	–
3000	40	–	O=C(Cc1ccccn1)N1CCN(S(=O)(=O)c2cc(Cl)cc(Cl)c2)CC1	–
9700	1500	–	O=C(C1CC1)N1CCN(S(=O)(=O)c2c(Cl)cc(Cl)cc2Cl)CC1	–
26	0.5	–	O=C(CCc1ccc(C(F)(F)F)cc1)N1CCN(S(=O)(=O)c2cc(Cl)cc(Cl)c2)CC1	–
–	0.5	> 10000	O=C(C1CCCCC1)N1CCN(S(=O)(=O)c2cc(Cl)cc(Cl)c2)CC1	–
800	2	–	O=C(Cc1ccccc1)N1CCN(S(=O)(=O)c2cc(Cl)cc(Cl)c2)CC1	–
200	6	> 10000	O=C(C1CCCCC1)N1CCN(S(=O)(=O)c2cccc(-c3ccccc3)c2)CC1	–
16	0.5	–	O=C(Cc1ccc(C(F)(F)F)cc1)N1CCN(S(=O)(=O)c2cc(Cl)cc(Cl)c2)CC1	–
470	2.2	–	O=C(Cc1ccccc1C(F)(F)F)N1CCN(S(=O)(=O)c2cc(Cl)cc(Cl)c2)CC1	–
–	0.5	–	N#Cc1ccc(CC(=O)N2CCN(S(=O)(=O)c3cc(Cl)cc(Cl)c3)CC2)cc1	–
> 10000	> 10000	–	O=C(c1ccccc1)N1CCN(S(=O)(=O)c2cc(C(F)(F)F)cc(C(F)(F)F)c2)CC1	–
230	2.8	–	CC(C)(C(=O)N1CCN(S(=O)(=O)c2cc(Cl)cc(Cl)c2)CC1)c1ccccc1	–
95	0.6	> 10000	O=C(C1CCCCC1)N1CCN(S(=O)(=O)c2cccc3ccccc23)CC1	–
220	0.3	–	CC(C(=O)N1CCN(S(=O)(=O)c2cc(Cl)cc(Cl)c2)CC1)c1ccccc1 (racemic)	–
20	1.5	–	CC(C(=O)N1CCN(S(=O)(=O)c2cc(Cl)cc(Cl)c2)CC1)c1ccc(C(F)(F)F)cc1 (stereo in doubt; 20a)	–
400	11	–	CC(C(=O)N1CCN(S(=O)(=O)c2cc(Cl)cc(Cl)c2)CC1)c1ccc(C(F)(F)F)cc1 (stereo in doubt; 20b)	–
